Reference: PMC3055939 (Chemical biology & drug design, 2011)
pIC50: −log10 of the molar value.

How the values were obtained:
[1] = cited from earlier work
purified PSMA (GCP2) = purified PSMA (GCP2) (Homo sapiens, UniProt Q04609); experiment: IC50 determinations for PSMA inhibition; type: biochemical
Summary of the method: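 Purified PSMA (working stock 50 μg/mL) was diluted in 50 mM Tris, pH 7.4, 1% Triton X-100 to give 15–20% substrate conversion without inhibitor. […] Reactions were quenched with 2% TFA in methanol, buffered with K2HPO4, and centrifuged. Product was quantified by HPLC, and IC50 was calculated.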

purified PSMA (GCP2), sequence (Q04609 whole entry): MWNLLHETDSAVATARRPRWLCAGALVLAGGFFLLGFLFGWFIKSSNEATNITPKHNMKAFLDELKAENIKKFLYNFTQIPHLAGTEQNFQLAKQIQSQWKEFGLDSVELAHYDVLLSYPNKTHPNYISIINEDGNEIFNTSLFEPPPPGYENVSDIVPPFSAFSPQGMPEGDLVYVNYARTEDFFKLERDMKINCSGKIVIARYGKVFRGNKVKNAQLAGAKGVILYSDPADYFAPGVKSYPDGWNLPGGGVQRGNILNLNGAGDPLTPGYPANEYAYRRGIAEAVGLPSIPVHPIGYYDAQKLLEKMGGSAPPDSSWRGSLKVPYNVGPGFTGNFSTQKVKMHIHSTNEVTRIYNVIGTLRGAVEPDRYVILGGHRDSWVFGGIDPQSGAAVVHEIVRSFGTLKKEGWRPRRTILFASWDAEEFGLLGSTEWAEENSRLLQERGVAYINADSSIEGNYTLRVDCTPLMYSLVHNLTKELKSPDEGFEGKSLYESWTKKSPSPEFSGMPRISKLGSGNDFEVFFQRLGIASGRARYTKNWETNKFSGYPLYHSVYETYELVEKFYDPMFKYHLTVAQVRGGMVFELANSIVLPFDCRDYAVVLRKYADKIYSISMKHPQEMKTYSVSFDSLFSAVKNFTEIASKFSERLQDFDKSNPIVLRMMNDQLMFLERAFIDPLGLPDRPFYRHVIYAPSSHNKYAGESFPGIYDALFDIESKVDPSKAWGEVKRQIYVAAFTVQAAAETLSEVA

| Compound | oral bioavailability [1] | pIC50 (purified PSMA (GCP2)) |
| --- | --- | --- |
| O=C(O)CCC(CP(=O)(O)O)C(=O)O (centres unmarked) [2-PMPA] | poor oral bioavailability |  |
| C=CS(=O)(=O)NC(CCC(=O)O)C(=O)O (centres unmarked) [2e, 2-Ethenesulfonylamino-pentanedioic acid] |  | < 4.00 |
